Measurements from publication PMC7415440 (Drug Design, Development and Therapy, 2020).

Experiments:
[1] = Major metabolites in samples of the highest dose groups; assay type: in vivo, human; settings: 600 mg in SAD and 450 mg in MAD
[2] = test system: stroke animal model; settings: ref unpublished data on file, Jeil Pharma, Seoul, Korea; cited from earlier work
[3] = test system: tMCAO stroke model; settings: tMCAO stroke model using monkeys; cited from earlier work
[4] = MAD study safety and tolerability assessment; assay type: in vivo, human; settings: for Number of Subjects with AEs (%) / Number of Subjects with Drug Related AEs (% total): 6 subjects
Method in brief: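 Double-blind, placebo-controlled trial in healthy Korean males (active:placebo 6:2 per group), infused iv in normal saline over 1 h every 12 h, seven doses over 3.5 days, at 150, 300 or 450 mg. Subjects were in-house days 1–5, with follow-up 8 days after the last dose. Monitoring covered vital signs, 12-lead ECG, clinical labs, physical exams and AEs, with intensity and relationship to drug recorded.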

[5] = Multiple ascending dose; assay type: in vivo, human
Method in brief: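 Seven 1 h iv saline infusions every 12 h. Plasma sampled to 12 h after the first dose, predose at 60 and 72 h, then to 96 h; urine collected in 4–12 h intervals after the first and last doses. HPLC-MS/MS with deuterated internal standard; plasma range 10–30,000 ng/mL, urine 50–150,000 ng/mL. Noncompartmental analysis on actual sampling times; AUCτ by trapezoidal rule; CLR as Ae/AUClast.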

[6] = multiple iv doses, n=24, number of subjects [cases]
[7] = multiple iv 150 mg over 1 h every 12 h x7, n=6, mean (SD)
[8] = multiple iv 300 mg over 1 h every 12 h x7, n=6, mean (SD)
[9] = multiple iv 450 mg over 1 h every 12 h x7, n=6, mean (SD)
[10] = multiple iv, all doses 150-450 mg, Total n=18, mean (SD)

In the case of `CCOc1cc(CN2CCOCC2)cc2[nH]c(=O)c3c(c12)NCCC3.Cl.Cl.O.O` [JPI-289], the “number of metabolites detected” value [1] is listed as “Twenty-two”, the “time after stroke onset at which treatment showed efficacy” value [2] is listed as “more than 10 h” and the “decrease in infarction volume” value [3] is listed as 53%. The “intensity of AEs” value ([4]; MAD) was “mild in intensity”, the tolerability ([4]; MAD, dose range 150–450 mg) was “well tolerated” and the “total number of AEs” value ([4]; MAD, in seven subjects) was 12. The “Number of Subjects with AEs (%)” value ([4]; multiple iv doses 150 mg) was 0 (0.0), the “Number of Subjects with Drug Related AEs (% total)” value (“Number of Subjects … (% total)” below) ([4]; multiple iv doses 150 mg) was 0 (0.0) and the “Number of Subjects with AEs (%)” value ([4]; multiple iv doses 300 mg) was 1 (16.7). For the same compound, the “Number of Subjects … (% total)” value ([4]; multiple iv doses 300 mg) was 1 (16.7), the “Number of Subjects with AEs (%)” value ([4]; multiple iv doses 450 mg) was 5 (83.3) and the “Number of Subjects … (% total)” value ([4]; multiple iv doses 450 mg) was 4 (66.7). For the same compound, the “Abdominal discomfort, Drug-Related” value [4, 6] was 0 [0], the “Abdominal discomfort, Not Related” value [4, 6] was 1 [1] and the “Abdominal discomfort, Total” value [4, 6] was 1 [1]. The “Bilirubin total increased, Drug-Related” value [4, 6] was 1 [1], the “Bilirubin total increased, Not Related” value [4, 6] was 0 [0] and the “Bilirubin total increased, Total” value [4, 6] was 1 [1]. For the same compound, the “Diarrhea, Drug-Related” value [4, 6] was 0 [0], the “Diarrhea, Not Related” value [4, 6] was 1 [1] and the “Diarrhea, Total” value [4, 6] was 1 [1]. The “Dizziness, Drug-Related” value [4, 6] was 2 [2], the “Dizziness, Not Related” value [4, 6] was 0 [0] and the “Dizziness, Total” value [4, 6] was 2 [2]. The “Fever, Drug-Related” value [4, 6] was 1 [1], the “Fever, Not Related” value [4, 6] was 0 [0] and the “Fever, Total” value [4, 6] was 1 [1]. For the same compound, the “Headache, Drug-Related” value [4, 6] was 2 [2], the “Headache, Not Related” value [4, 6] was 0 [0] and the “Headache, Total” value [4, 6] was 2 [2]. For the same compound, the “Heart rate increased, Drug-Related” value [4, 6] was 0 [0], the “Heart rate increased, Not Related” value [4, 6] was 0 [0] and the “Heart rate increased, Total” value [4, 6] was 0 [0]. The “Sinus tachycardia, Drug-Related” value [4, 6] was 1 [1], the “Sinus tachycardia, Not Related” value [4, 6] was 0 [0] and the “Sinus tachycardia, Total” value [4, 6] was 1 [1]. For the same compound, the “Stomatitis, Drug-Related” value [4, 6] was 1 [1], the “Stomatitis, Not Related” value [4, 6] was 0 [0] and the “Stomatitis, Total” value [4, 6] was 1 [1]. For the same compound, the “Urticaria, Drug-Related” value [4, 6] was 2 [2], the “Urticaria, Not Related” value [4, 6] was 0 [0] and the “Urticaria, Total” value [4, 6] was 2 [2]. The “AUCτ,1st dose” value [5, 7] was 4766.06 (878.28) ng·h/mL, the “AUCτ,ss” value [5, 7] was 7696.21 (1157.59) ng·h/mL and the “Ae,1st dose” value [5, 7] was 3.98 (1.21) mg. The “Ae,last dose” value [5, 7] was 5.48 (1.64) mg, the “CLR,1st dose” value [5, 7] was 0.84 (0.21) L/h and the “CLR,last dose” value [5, 7] was 0.73 (0.24) L/h. For the same compound, the CLss [5, 7] was 19.91 (3.37) L/h, the “Cav,ss” value [5, 7] was 641.35 (96.47) ng/mL and the “Cmax,1st dose” value [5, 7] was 1728.17 (353.61) ng/mL. The “Cmax,ss” value [5, 7] was 2023.47 (460.41) ng/mL, the “Observed AI (accumulation index)” value [5, 7] was 1.64 (0.21) and the “Vd,ss” value [5, 7] was 112.20 (31.78) L. For the same compound, the Vz [5, 7] was 85.65 (17.01) L, the “t1/2,eff” value [5, 7] was 1.88 (0.13) L and the t1/2z [5, 7] was 2.44 h. The “AUCτ,1st dose” value [5, 8] was 14,809.79 (2793.29) ng·h/mL, the “AUCτ,ss” value [5, 8] was 22,608.80 (5198.68) ng·h/mL and the “Ae,1st dose” value [5, 8] was 11.74 (3.77) mg. The “Ae,last dose” value [5, 8] was 13.87 (5.36) mg, the “CLR,1st dose” value [5, 8] was 0.80 (0.25) L/h and the “CLR,last dose” value [5, 8] was 0.61 (0.14) L/h. The CLss [5, 8] was 13.95 (3.63) L/h, the “Cav,ss” value [5, 8] was 1884.07 (433.23) ng/mL and the “Cmax,1st dose” value [5, 8] was 4747.25 (798.21) ng/mL. The “Cmax,ss” value [5, 8] was 5658.20 (804.71) ng/mL, the “Observed AI (accumulation index)” value [5, 8] was 1.52 (0.22) and the “Vd,ss” value [5, 8] was 74.92 (11.18) L. The Vz [5, 8] was 67.95 (11.04) L, the “t1/2,eff” value [5, 8] was 2.46 (0.67) L and the t1/2z [5, 8] was 2.74 h. The “AUCτ,1st dose” value [5, 9] was 28,278.07 (6412.76) ng·h/mL, the “AUCτ,ss” value [5, 9] was 50,840.74 (19,417.91) ng·h/mL and the “Ae,1st dose” value [5, 9] was 25.66 (5.03) mg. For the same compound, the “Ae,last dose” value [5, 9] was 40.71 (20.87) mg, the “CLR,1st dose” value [5, 9] was 0.92 (0.16) L/h and the “CLR,last dose” value [5, 9] was 0.77 (0.22) L/h. For the same compound, the CLss [5, 9] was 9.78 (3.11) L/h, the “Cav,ss” value [5, 9] was 4236.73 (1618.16) ng/mL and the “Cmax,1st dose” value [5, 9] was 8070.98 (1320.10) ng/mL. The “Cmax,ss” value [5, 9] was 11,921.28 (1655.56) ng/mL, the “Observed AI (accumulation index)” value [5, 9] was 1.76 (0.28) and the “Vd,ss” value [5, 9] was 72.06 (8.72) L. The Vz [5, 9] was 63.02 (8.23) L, the “t1/2,eff” value [5, 9] was 3.05 (0.97) L and the t1/2z [5, 9] was 3.5 h. The “AUCτ,1st dose” value [5, 10] was 15,951.31 (10,623.66) ng·h/mL, the “AUCτ,ss” value [5, 10] was 27,048.58 (21,404.87) ng·h/mL and the “Ae,1st dose” value [5, 10] was 13.79 (9.86) mg. For the same compound, the “Ae,last dose” value [5, 10] was 20.02 (19.40) mg, the “CLR,1st dose” value [5, 10] was 0.85 (0.20) L/h and the “CLR,last dose” value [5, 10] was 0.70 (0.21) L/h. The CLss [5, 10] was 14.54 (5.33) L/h, the “Cav,ss” value [5, 10] was 2254.05 (1783.74) ng/mL and the “Cmax,1st dose” value [5, 10] was 4848.80 (2800.32) ng/mL. For the same compound, the “Cmax,ss” value [5, 10] was 6534.32 (4330.54) ng/mL, the “Observed AI (accumulation index)” value [5, 10] was 1.64 (0.24) and the “Vd,ss” value [5, 10] was 86.39 (26.65) L. The Vz [5, 10] was 72.21 (15.52) L, the “t1/2,eff” value [5, 10] was 2.46 (0.81) L and the t1/2z [5, 10] was 2.89 h.
